The text below walks through data of ChEMBL document CHEMBL2146367, “Novel fluorescent ceramide derivatives for probing ceramidase substrate specificity” (Bioorg Med Chem, 2012).

Substrate in data set [1]: CCCCCCCCCCCCC/C=C/[C@@H](O)[C@H](CO)NC(=O)CCCCCCCCCCCNc1ccc([N+](=O)[O-])c2nonc12
Put plainly: Activity of mouse neutral ceramidase after 30 mins by TLC-based fluorescence imaging.

Substrate in data set [2]: CCCCCCCCCCCCC/C=C/[C@@H](O)[C@H](CO)NC(=O)CCCCCCCCCCCNc1ccc([N+](=O)[O-])c2nonc12
Put plainly: (§1) Activity of human recombinant neutral ceramidase assessed per ng of protein after 60 mins by Lineweaver-Burk plot analysis. In a few lines:
(§2)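 Human recombinant nCDase held at 20 ng/mL in 200 mM sodium acetate pH 7.0 with 200 mM NaCl and 0.1% Triton X-100. Substrate varied from 5 to 150 or 5 to 180 µM, DMSO <5%. Incubated 60 min at 37 °C, chloroform/methanol quench, TLC with fluorescence imaging. Kinetic constants from Lineweaver-Burk plots, mean ± SD of triplicate experiments.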

Substrate in data set [3]: CCCCCCCCCCCCCCCC(=O)N[C@@H](CO)[C@H](O)/C=C/CCCCCCCCCOc1ccc2c(=O)cc3oc4cc(N(CC)CC)ccc4nc-3c2c1
Described as §1. An outline of the steps:
as §2

Substrate in data set [4]: CCCCCCCCCCCCCCCC(=O)N[C@@H](CO)[C@H](O)/C=C/CCCCCCCCCNc1ccc([N+](=O)[O-])c2nonc12
The data set is described as §1. An outline of the steps:
as §2

Substrate in data set [5]: CCCCCCCCCCCCC/C=C/[C@@H](O)[C@H](CO)NC(=O)CCCCCCCCCCCOc1ccc2c(=O)cc3oc4cc(N(CC)CC)ccc4nc-3c2c1
The data set is described as §1. An outline of the steps: as §2

Substrate in data set [6]: CCCCCCCCCCCCC/C=C/[C@@H](O)[C@H](CO)NC(=O)CCCCCCCCCCCNc1ccc([N+](=O)[O-])c2nonc12
Put plainly: (§3) Activity of human recombinant neutral ceramidase after 60 mins by Lineweaver-Burk plot analysis. An outline of the steps:
as §2

Substrate in data set [7]: CCCCCCCCCCCCCCCC(=O)N[C@@H](CO)[C@H](O)/C=C/CCCCCCCCCOc1ccc2c(=O)cc3oc4cc(N(CC)CC)ccc4nc-3c2c1
The data set is described as §3. In a few lines: as §2

Substrate in data set [8]: CCCCCCCCCCCCCCCC(=O)N[C@@H](CO)[C@H](O)/C=C/CCCCCCCCCNc1ccc([N+](=O)[O-])c2nonc12
The data set is described as §3. In a few lines: as §2

Substrate in data set [9]: CCCCCCCCCCCCC/C=C/[C@@H](O)[C@H](CO)NC(=O)CCCCCCCCCCCOc1ccc2c(=O)cc3oc4cc(N(CC)CC)ccc4nc-3c2c1
Described as §3. In a few lines:
as §2

Substrate in data set [10]: CCCCCCCCCCCCC/C=C/[C@@H](O)[C@H](CO)NC(=O)CCCCCCCCCCCNc1ccc([N+](=O)[O-])c2nonc12
The experiment in a line: (§4) Activity of human recombinant acid ceramidase expressed in baculovirus infected Sf9 cells after 150 mins by Lineweaver-Burk plot analysis. An outline of the steps: (§5)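 Recombinant human aCDase expressed in insect cells, at a fixed enzyme level, in 200 mM sodium acetate pH 4.5 with 200 mM NaCl and 0.1% Triton X-100. Substrate varied from 5 to 150 µM or 5 to 180 µM, added from DMSO stocks (DMSO <5% v/v), 37 °C for 150 min. Chloroform/methanol extraction, TLC, fluorescence imaging of cleaved and uncleaved spots. KM, Vmax and kcat taken from Lineweaver-Burk plots, mean ± SD of three independent experiments.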

Substrate in data set [11]: CCCCCCCCCCCCCCCC(=O)N[C@@H](CO)[C@H](O)/C=C/CCCCCCCCCOc1ccc2c(=O)cc3oc4cc(N(CC)CC)ccc4nc-3c2c1
The description is as §4. An outline of the steps: as §5

Substrate in data set [12]: CCCCCCCCCCCCCCCC(=O)N[C@@H](CO)[C@H](O)/C=C/CCCCCCCCCNc1ccc([N+](=O)[O-])c2nonc12
The data set is described as §4. In a few lines: as §5

Substrate in data set [13]: CCCCCCCCCCCCC/C=C/[C@@H](O)[C@H](CO)NC(=O)CCCCCCCCCCCOc1ccc2c(=O)cc3oc4cc(N(CC)CC)ccc4nc-3c2c1
The data set is described as §4. An outline of the steps:
as §5

Substrate in data set [14]: CCCCCCCCCCCCC/C=C/[C@@H](O)[C@H](CO)NC(=O)CCCCCCCCCCCNc1ccc([N+](=O)[O-])c2nonc12
Put plainly: (§6) Activity of human recombinant acid ceramidase expressed in baculovirus infected Sf9 cells assessed per ug of protein after 150 mins by Lineweaver-Burk plot analysis. In a few lines:
as §5

Substrate in data set [15]: CCCCCCCCCCCCCCCC(=O)N[C@@H](CO)[C@H](O)/C=C/CCCCCCCCCOc1ccc2c(=O)cc3oc4cc(N(CC)CC)ccc4nc-3c2c1
Described as §6. In a few lines:
as §5

Substrate in data set [16]: CCCCCCCCCCCCCCCC(=O)N[C@@H](CO)[C@H](O)/C=C/CCCCCCCCCNc1ccc([N+](=O)[O-])c2nonc12
Described as §6. In a few lines: as §5

Substrate in data set [17]: CCCCCCCCCCCCC/C=C/[C@@H](O)[C@H](CO)NC(=O)CCCCCCCCCCCOc1ccc2c(=O)cc3oc4cc(N(CC)CC)ccc4nc-3c2c1
The description is as §6. An outline of the steps: as §5

Usually Km stands for the concentration of substrate that gives half-maximal velocity. In general, Vmax refers to the top rate of the reaction or transport when substrate is in excess.

B1: Neutral ceramidase (Mus musculus), Q9JHE3 (protein)
chain: MAKRTFSTLEAFLIFLLVIMTVITVALLTLLFVTSGTIENHKDSGNHWFSTTLGSTTTQPPPITQTPNFPSFRNFSGYYIGVGRADCTGQVSDINLMGYGKNGQNARGLLTRLFSRAFILADPDGSNRMAFVSVELCMISQRLRLEVLKRLESKYGSLYRRDNVILSAIHTHSGPAGFFQYTLYILASEGFSNRTFQYIVSGIMKSIDIAHTNLKPGKIFINKGNVANVQINRSPSSYLLNPQSERARYSSNTDKEMLVLKLVDLNGEDLGLISWFAIHPVSMNNSNHFVNSDNMGYAAYLFEQEKNKGYLPGQGPFVAGFASSNLGDVSPNILGPHCVNTGESCDNDKSTCPNGGPSMCMASGPGQDMFESTHIIGRIIYQKAKELYASASQEVTGPVLAAHQWVNMTDVSVQLNATHTVKTCKPALGYSFAAGTIDGVSGLNITQGTTEGDPFWDTLRDQLLGKPSEEIVECQKPKPILLHSGELTIPHPWQPDIVDVQIVTVGSLAIAAIPGELTTMSGRRFREAIKKEFALYGMKDMTVVIAGLSNVYTHYITTYEEYQAQRYEAASTIYGPHTLSAYIQLFRDLAKAIATDTVANMSSGPEPPFFKNLIASLIPNIADRAPIGKHFGDVLQPAKPEYRVGEVVEVIFVGANPKNSAENQTHQTFLTVEKYEDSVADWQIMYNDASWETRFYWHKGILGLSNATIYWHIPDTAYPGIYRIRYFGHNRKQELLKPAVILAFEGISSPFEVVTT
On to B1, for which, in data set [1], the Km was 22.3 µM and the Vmax was 4.7 pmol/min.

B2: Neutral ceramidase (Homo sapiens), Q9NR71 (protein)
chain: MAKRTFSNLETFLIFLLVMMSAITVALLSLLFITSGTIENHKDLGGHFFSTTQSPPATQGSTAAQRSTATQHSTATQSSTATQTSPVPLTPESPLFQNFSGYHIGVGRADCTGQVADINLMGYGKSGQNAQGILTRLYSRAFIMAEPDGSNRTVFVSIDIGMVSQRLRLEVLNRLQSKYGSLYRRDNVILSGTHTHSGPAGYFQYTVFVIASEGFSNQTFQHMVTGILKSIDIAHTNMKPGKIFINKGNVDGVQINRSPYSYLQNPQSERARYSSNTDKEMIVLKMVDLNGDDLGLISWFAIHPVSMNNSNHLVNSDNVGYASYLLEQEKNKGYLPGQGPFVAAFASSNLGDVSPNILGPRCINTGESCDNANSTCPIGGPSMCIAKGPGQDMFDSTQIIGRAMYQRAKELYASASQEVTGPLASAHQWVDMTDVTVWLNSTHASKTCKPALGYSFAAGTIDGVGGLNFTQGKTEGDPFWDTIRDQILGKPSEEIKECHKPKPILLHTGELSKPHPWHPDIVDVQIITLGSLAITAIPGEFTTMSGRRLREAVQAEFASHGMQNMTVVISGLCNVYTHYITTYEEYQAQRYEAASTIYGPHTLSAYIQLFRNLAKAIATDTVANLSRGPEPPFFKQLIVPLIPSIVDRAPKGRTFGDVLQPAKPEYRVGEVAEVIFVGANPKNSVQNQTHQTFLTVEKYEATSTSWQIVCNDASWETRFYWHKGLLGLSNATVEWHIPDTAQPGIYRIRYFGHNRKQDILKPAVILSFEGTSPAFEVVTI
As for B2, the specific activity turned out to be 3.1 pmol/min/ng in data set [2], 0.26 pmol/min/ng in [3], 1.6 pmol/min/ng in [4] and 0.5 pmol/min/ng in data set [5]. Moreover, the Michaelis-Menten constant (Km) came out at 190 µM in [6], 36.4 µM in data set [7], 193 µM in [8] and 85.3 µM in data set [9]. In addition, the Vmax in [6] was 62.4 pmol/min; in [7], 5.3 pmol/min; in [8] it was 31.8 pmol/min; in [9], 10 pmol/min.

B3: Acid ceramidase (Homo sapiens), Q13510 (protein)
chain: MPGRSCVALVLLAAAVSCAVAQHAPPWTEDCRKSTYPPSGPTYRGAVPWYTINLDLPPYKRWHELMLDKAPVLKVIVNSLKNMINTFVPSGKIMQVVDEKLPGLLGNFPGPFEEEMKGIAAVTDIPLGEIISFNIFYELFTICTSIVAEDKKGHLIHGRNMDFGVFLGWNINNDTWVITEQLKPLTVNLDFQRNNKTVFKASSFAGYVGMLTGFKPGLFSLTLNERFSINGGYLGILEWILGKKDVMWIGFLTRTVLENSTSYEEAKNLLTKTKILAPAYFILGGNQSGEGCVITRDRKESLDVYELDAKQGRWYVVQTNYDRWKHPFFLDDRRTPAKMCLNRTSQENISFETMYDVLSTKPVLNKLTVYTTLIDVTKGQFETYLRDCPDPCIGW
For B3, the Michaelis-Menten constant (Km) in data set [10] amounted to 86.9 µM; in data set [11], 81.8 µM; in data set [12], 204 µM; in [13], 110 µM. Also, the maximal velocity (Vmax) was 4.4 pmol/min in data set [10], 3.9 pmol/min in data set [11], 12.2 pmol/min in data set [12] and 7.2 pmol/min in [13]. Moreover, the specific activity is 0.0882 pmol/min/µg in data set [14], 0.078 pmol/min/µg in data set [15], 0.244 pmol/min/µg in [16] and 0.143 pmol/min/µg in data set [17].
